167 variants from the RNAGym collection of RNA variant scans (doi:10.1126/science.aae0568) can be followed below.

Fewer inactive variants are shown than the library holds. Where only a bound is given, the exact number is not on record here.

The labels stand for the following.
B1: tRNA (parent)
chain: GUUCCGUUGGCGUAAUGGUAACGCGUCUCCCUCCUAAGGAGAAGACUGCGGGUUCGAGUCCCGUACGGAACG

Variants of B1 are the subject of this data set. The experiment in a line: yeast fitness relative to wild type (ratio to wild type); higher = fitter; tRNA-Arg(CCU), competitive growth, 37 C, YPD. The procedure, abridged:
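A pool of Saccharomyces cerevisiae strains, each with a tRNA-Arg(CCU) gene variant at the native genomic locus, was competed in YPD at 37°C for 24 hours across six parallel replicates. The variants had been chemically synthesised at a 3% per-site mutation rate over 69 sites, and gene amplicons before and after competition were read by 100-nucleotide paired-end sequencing. Darwinian fitness relative to wild type rested on changes in genotype frequencies. Genotypes required ≥ 100 starting reads, and estimates < 0.5 were set to 0.5.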
As for G12A C27G, the yeast fitness was found to be 0.71.

Take U3A C49U G63A: the yeast fitness worked out at 0.764.

In the case of C4G G58C, the yeast fitness is 1.1.

Consider U28C A40C C66G, for which the yeast fitness was 0.733.

G52C A57C G63C: the yeast fitness was found to be 0.519.

For the variant U26A A36G G56C, the yeast fitness is at most 0.5.

For C4U C24U G56A C60A, the yeast fitness was at most 0.5.

With U3G C29A C46U C61G, the yeast fitness is at most 0.5.

In the case of U3A C30G G38C A69C, the yeast fitness was 0.671.

For C5G A20U A37G, the yeast fitness is at most 0.5.

Regarding U3A G58C, the yeast fitness was determined as 0.987.

For the variant U64G A69C, the yeast fitness was found to be 0.616.

Turning to G12A U13A A14G A21G C33U C62G, the yeast fitness is at most 0.5.

Consider C4G G10C C11G A37U A43G A69G, for which the yeast fitness is at most 0.5.

Regarding C11U U16A C29A A45U, the yeast fitness was 0.605.

With C4G G50A C55U, the yeast fitness is at most 0.5.

G18A U26G G50C G63C: the yeast fitness stood at 0.589.

Regarding U16G C49U, the yeast fitness worked out at 0.916.

Take U13G C27A U28A C33U: the yeast fitness is at most 0.5.

On to U28G U32C C49G G52C, for which the yeast fitness was at most 0.5.

Turning to C4U C30U, the yeast fitness is 0.931.

Regarding C11U U26A A43U C60A A65G, the yeast fitness was determined as 0.531.

In the case of C60G G67C, the yeast fitness amounted to 0.574.

With C4G A15U A21G G56A, the yeast fitness was determined as 0.626.

Take A40U G58A: the yeast fitness was 0.92.

In the case of C30U G41C, the yeast fitness came out at 0.651.

Consider C34A A42G C46U, for which the yeast fitness is at most 0.5.

With C5U A20C C31A C34G A57G A65U, the yeast fitness was found to be 0.593.

As to U8C U26G, the yeast fitness is 0.959.

As for G12C C27U G39A, the yeast fitness was at most 0.5.

Regarding G10C G41A G50C, the yeast fitness was at most 0.5.

With G6C U53G, the yeast fitness came to 0.519.

For C22U U32C C46U U54G, the yeast fitness is 0.593.

As to G6A G10A G17A, the yeast fitness was 0.55.

As for A15U C29G C34U C66U, the yeast fitness was at most 0.5.

For the variant U16C G17A C27U C34G G38C A43G C62A, the yeast fitness was at most 0.5.

For U8A G12A A21G C62U, the yeast fitness is 0.697.

As to U13G C29A, the yeast fitness was 0.571.

On to A20G C27U G58C, for which the yeast fitness worked out at 0.78.

As for G6A G12C C34U A70U, the yeast fitness worked out at 0.671.

Regarding U3C C46U, the yeast fitness stood at 0.892.

As for G6A G41A C62U, the yeast fitness is 0.619.

On to A42G A43U U54A, for which the yeast fitness is at most 0.5.

As to G18C A20U C34U A40C C49U U64C C66U, the yeast fitness worked out at 0.549.

With U7A A21U G51C C62U, the yeast fitness came to 0.816.

Take A14C A40G A42U: the yeast fitness was at most 0.5.

Take C5G C11U U19C G41C: the yeast fitness stood at 0.536.

As for C27U C33G A43G A57G C61U C62U, the yeast fitness was found to be 0.509.

In the case of U32C A65G, the yeast fitness came out at 0.936.

Regarding C5A G41A A57U, the yeast fitness is at most 0.5.

For C34G U47C C49U, the yeast fitness came to 0.638.

As to A20U C29G C33U, the yeast fitness amounted to 0.609.

As for U19G C29A, the yeast fitness was 0.56.

As for C24G G38C A65U, the yeast fitness was 0.509.

As for C29U A36C A45U U54C, the yeast fitness is at most 0.5.

U8C G67U: the yeast fitness worked out at 0.862.

On to C30U C33A A43G, for which the yeast fitness was at most 0.5.

As to G18A C27A G48A, the yeast fitness amounted to 0.612.

For the variant C33A C55U, the yeast fitness amounted to 0.581.

Take U3G U13A: the yeast fitness stood at 1.1.

U2A G9A C31U C46G C49U C66G: the yeast fitness was at most 0.5.

As for A36U A69C, the yeast fitness stood at 0.629.

Turning to C30G C33U C66U, the yeast fitness is at most 0.5.

On to G6A A20C C61A, for which the yeast fitness was at most 0.5.

A15C A37G: the yeast fitness turned out to be 0.614.

For A42G G51A A57C U59C C60U, the yeast fitness was at most 0.5.

For the variant U7G A21U, the yeast fitness worked out at 0.717.

As to C5G C60A A69C, the yeast fitness is 0.532.

Regarding C29A A45C C49U C66U, the yeast fitness is at most 0.5.

C11G A15U C24G A40G C61A: the yeast fitness is at most 0.5.

In the case of C30G U53C, the yeast fitness came to 0.632.

With G12A C30U U54A, the yeast fitness was 0.52.

Consider C31U C46A A65C, for which the yeast fitness worked out at 0.73.

G17C C29U U53A C66A: the yeast fitness was at most 0.5.

Consider A21U U35A, for which the yeast fitness is 0.584.

A20G C31U: the yeast fitness worked out at 0.995.

In the case of U7A A70G, the yeast fitness is 0.829.

For U2G G10A G50A, the yeast fitness is at most 0.5.

For the variant A45C G63C, the yeast fitness was 0.589.

As to U8G C34U A40C, the yeast fitness is 0.591.

Turning to C11G C33G C62G, the yeast fitness is at most 0.5.

C27G C34G C55G U59C C60U G67U: the yeast fitness is at most 0.5.

As for C24G A40C G56U, the yeast fitness is at most 0.5.

Regarding U28C U47C U59A C66A, the yeast fitness was at most 0.5.

With C4U C30A G39C, the yeast fitness was found to be 0.598.

Regarding C4A A15G C33G C60A A70C, the yeast fitness stood at 0.599.

For the variant A21U C30G, the yeast fitness stood at 0.54.

In the case of C27A G39C A57U, the yeast fitness was at most 0.5.

In the case of A42U U54G, the yeast fitness came out at 0.605.

C24U A42U G67A: the yeast fitness was found to be 0.567.

In the case of U8C A21U C27G C29U U32C, the yeast fitness is at most 0.5.

Consider C24A C29U A37U C60A C66U, for which the yeast fitness was at most 0.5.

Take U2G A37C G51A: the yeast fitness is at most 0.5.

As to C24U C49U U54G G67A, the yeast fitness was at most 0.5.

For C5A C33G C34A A40C, the yeast fitness was found to be 0.567.

Regarding G9C A42G A57U, the yeast fitness stood at 0.521.

With U3C U26G G67C, the yeast fitness is at most 0.5.

With C11A C27G C61A, the yeast fitness is at most 0.5.

For U26G A36U U47G, the yeast fitness amounted to 0.626.

Turning to C5G G50A A69U, the yeast fitness was found to be 0.742.

Turning to U26C G39C C55A C60G, the yeast fitness is at most 0.5.

For the variant C24U C34U A69C, the yeast fitness came to 0.502.

For the variant G17A U19C C24U, the yeast fitness amounted to 0.75.

As to C4G U19A A37U A42G A65C G67A, the yeast fitness was at most 0.5.

As for U3C C31U A70G, the yeast fitness was determined as 0.812.

With G23A C33G U35G C60U C62G A69U, the yeast fitness was at most 0.5.

In the case of G10C C11G A21U A45C G52C A57G, the yeast fitness was at most 0.5.

Regarding U7A C31G U64A C66U G68C, the yeast fitness was at most 0.5.

Regarding G41A G51C, the yeast fitness was at most 0.5.

G12C A15C A20U G41A: the yeast fitness was at most 0.5.

As for G38C G39U C60A, the yeast fitness is at most 0.5.

On to G18C A21G, for which the yeast fitness turned out to be 0.643.

Consider A36U G67C, for which the yeast fitness worked out at 0.602.

Turning to C5G C11U G17A A20C C49G, the yeast fitness is at most 0.5.

C4G C29G A36C A37U A40C A45G G51A: the yeast fitness was determined as 0.503.

As to A15C A65C, the yeast fitness was found to be 0.713.

Take U7C G48C A70C: the yeast fitness is 0.6.

As for A42G C61A G67A, the yeast fitness is at most 0.5.

Turning to C22G C27A, the yeast fitness turned out to be 0.604.

Consider G10A G50A U59G C62A, for which the yeast fitness is at most 0.5.

For G38A C46G G56C, the yeast fitness is at most 0.5.

Consider C4U A20U C27G C30G A43G A65C G68C, for which the yeast fitness was 0.639.

For the variant C30G C55G A57C U59C, the yeast fitness is at most 0.5.

As to A14C A42G, the yeast fitness was 0.595.

Regarding C22U G41A, the yeast fitness was determined as 0.706.

On to C34A A42U A69U, for which the yeast fitness was at most 0.5.

In the case of U3C C22G G25A, the yeast fitness worked out at 1.02.

As to C4A A20C, the yeast fitness came to 0.64.

As to G9A G39C C62G U64C, the yeast fitness worked out at 0.568.

For G12A A21U C66U A69C, the yeast fitness was at most 0.5.

In the case of G9A A45C C46G A57U, the yeast fitness was at most 0.5.

For the variant C11U U16A A36C A43G C62G A65U, the yeast fitness is at most 0.5.

On to C4A C33A C34U G39C U54A, for which the yeast fitness is at most 0.5.

U2A G6C C33U A40G: the yeast fitness amounted to 0.547.

For the variant G38A C55U A57G, the yeast fitness was at most 0.5.

In the case of C4U A15U A42C U47A A65G, the yeast fitness was at most 0.5.

For U8A G23A A36G, the yeast fitness was at most 0.5.

In the case of C31G G41C G50C, the yeast fitness is 0.533.

For U32A G58A, the yeast fitness came out at 0.781.

With A14G U16C, the yeast fitness stood at 0.897.

For C11G A21C A36U, the yeast fitness came out at 0.511.

In the case of A15U U64G A69U, the yeast fitness is at most 0.5.

Regarding U3A C5G A21U, the yeast fitness came to 0.539.

Regarding A14U A45U, the yeast fitness was 0.572.

With C4G U35A A36U, the yeast fitness is at most 0.5.

As to U2G A20C C33A, the yeast fitness was at most 0.5.

For the variant C22U A43G A57U, the yeast fitness came out at 0.59.

Consider A14C C24A G52A U53A, for which the yeast fitness was at most 0.5.

Turning to G10A G12A C29G A65U, the yeast fitness is at most 0.5.

U7A A20G G23A U26G A69C: the yeast fitness was at most 0.5.

For C5U U8C A36G A40G C60A, the yeast fitness was at most 0.5.

As to G68A, the yeast fitness came out at 0.963.

As for A42C A43U, the yeast fitness was 0.779.

Regarding A14G U26C G68A, the yeast fitness was found to be 0.557.

On to U16A C31A, for which the yeast fitness amounted to 0.645.

For the variant G68A A69G, the yeast fitness is 0.827.

With G17C G18C C22A, the yeast fitness is at most 0.5.

For U16C G17A, the yeast fitness is 0.797.

Regarding C27U A70C, the yeast fitness was 1.03.

Consider U19C A20U A70U, for which the yeast fitness was 0.794.

U8A U28C U47A: the yeast fitness is at most 0.5.

As for C24U C49U, the yeast fitness amounted to 0.969.

As for C4G C33U A45U C60G, the yeast fitness was at most 0.5.

As for C4G C5G C11A G38A C49U, the yeast fitness is at most 0.5.

In the case of A36C A43C, the yeast fitness worked out at 0.626.

Turning to G9C C31A C62G C66U, the yeast fitness is at most 0.5.

G44A A45U C62G: the yeast fitness is at most 0.5.
